Active and inactive are the calls of the source. The calls are words filed in the database; no cut-off is given here.

The term MIC denotes the lowest concentration that inhibits growth of the organism. A high value points to weaker potency.

Test [1] has as its system Staphylococcus aureus. The test is described as follows: Inhibition of MDR protein in wild-type Staphylococcus aureus 8325-4 assessed as potentiation of antimicrobial activity of berberine after 18 hrs by twofold serial dilution method.
Another test concerns Enterococcus faecalis. The experiment in a line: Antimicrobial activity against Enterococcus faecalis V583 by twofold serial dilution method. The format is functional.
The next test has as its system Candida albicans. The experiment in a line: Antimicrobial activity against Candida albicans F5 by twofold serial dilution method. The format is functional.
Test [2] deals with Staphylococcus aureus. The experiment in a line: Antimicrobial activity against wild-type Staphylococcus aureus 8325-4 by twofold serial dilution method. In kind it is functional.
Test [3] addresses T1, Quinolone resistance protein NorA (Staphylococcus aureus) (UniProt P0A0J7).
T1 sequence (whole entry): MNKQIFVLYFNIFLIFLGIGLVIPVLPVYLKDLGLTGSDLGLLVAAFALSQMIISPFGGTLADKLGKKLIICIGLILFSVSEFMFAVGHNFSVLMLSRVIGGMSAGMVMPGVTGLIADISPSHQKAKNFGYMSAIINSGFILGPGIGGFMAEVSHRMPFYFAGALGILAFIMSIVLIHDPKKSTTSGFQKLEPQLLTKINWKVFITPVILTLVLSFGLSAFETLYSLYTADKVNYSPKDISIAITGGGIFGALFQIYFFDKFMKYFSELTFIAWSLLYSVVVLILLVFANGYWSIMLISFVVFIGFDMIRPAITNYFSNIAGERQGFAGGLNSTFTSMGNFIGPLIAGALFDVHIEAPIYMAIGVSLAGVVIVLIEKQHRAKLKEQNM
The experiment in a line: Inhibition of NorA efflux pump in wild-type Staphylococcus aureus 8325-4 assessed as fold reduction of berberine MIC at 56 uM by twofold serial dilution method. The method in brief:
(§1)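 Checkerboard assay in 96-well plates. Berberine is diluted 2-fold from 30 to 0.5 µg/mL (89-1.5 µM) across rows, and plant compound from 15 to 0.015 µg/mL across columns, with single-agent dilution series on each plate. Inoculum 5 × 10⁶ CFU/mL, 24 h at 37 °C, growth read at A600. Result is the fold reduction in berberine MIC.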

A further test relates to Escherichia coli. The test is described as follows: Antimicrobial activity against wild-type Escherichia coli K12 by twofold serial dilution method. The format is functional.
Test [4] deals with T1, Quinolone resistance protein NorA (Staphylococcus aureus). The experiment in a line: Inhibition of NorA efflux pump in Staphylococcus aureus K2361 mutant overexpressing NorA assessed as potentiation of berberine-induced antimicrobial activity at 56 uM by twofold serial dilution method. The method in brief: as §1
Another test deals with Pseudomonas aeruginosa. The test is described as follows: Antimicrobial activity against Pseudomonas aeruginosa PA14 by twofold serial dilution method. The format is functional.
Test [5] deals with T1, Quinolone resistance protein NorA (Staphylococcus aureus). The test is described as follows: Inhibition of NorA efflux pump in Staphylococcus aureus K1758 mutant assessed as fold reduction of berberine MIC at 56 uM by twofold serial dilution method. The method in brief:
as §1

In a further test the test system is Saccharomyces cerevisiae. The test is described as follows: Antimicrobial activity against Saccharomyces cerevisiae BY4742 by twofold serial dilution method. In kind it is functional.
Test [6] addresses T1, Quinolone resistance protein NorA (Staphylococcus aureus). The experiment in a line: Inhibition of NorA efflux pump in Staphylococcus aureus K2361 mutant overexpressing NorA assessed as potentiation of berberine-induced antimicrobial activity at 48 uM by twofold serial dilution method. The method in brief: as §1
Test [7] deals with Staphylococcus aureus. The test is described as follows: Antimicrobial activity against Staphylococcus aureus K2361 mutant overexpressing NorA. In kind it is functional.
Test [8] concerns Staphylococcus aureus. The experiment in a line: Antimicrobial activity against NorA knockout Staphylococcus aureus K1758 mutant. In kind it is functional.
In test [9] the test system is Staphylococcus aureus. The test is described as follows: Antimicrobial activity against wild-type Staphylococcus aureus 8325-4. The format is functional. The method in brief:
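Wild-type S. aureus 8325-4 grown in Mueller-Hinton broth and inoculated at 10⁵ cells/mL. Test compound serially diluted 2-fold from 50 µg/mL ([…]). Incubated 18 h at 37 °C. Growth read as absorbance at 600 nm. Triplicate, following NCCLS recommendations.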

Test [10] deals with T1, Quinolone resistance protein NorA (Staphylococcus aureus). The test is described as follows: Inhibition of NorA efflux pump in wild-type Staphylococcus aureus 8325-4 assessed as fold reduction of berberine MIC at 42 uM by twofold serial dilution method. The method, boiled down:
as §1

Test [11] shares this target. The test is described as follows: Inhibition of NorA efflux pump in Staphylococcus aureus K2361 mutant overexpressing NorA assessed as potentiation of berberine-induced antimicrobial activity at 42 uM by twofold serial dilution method. The method, boiled down:
as §1

Test [12] shares this target. The experiment in a line: Inhibition of NorA efflux pump in Staphylococcus aureus K1758 mutant assessed as fold reduction of berberine MIC at 48 uM by twofold serial dilution method. The method in brief: as §1
Test [13] has the same target. The experiment in a line: Inhibition of NorA efflux pump in wild-type Staphylococcus aureus 8325-4 assessed as fold reduction of berberine MIC at 48 uM by twofold serial dilution method. The method in brief: as §1

For `COc1ccc2c(c1)O[C@@H]1c3ccc(O)cc3OC[C@H]21`, the result in the test on Staphylococcus aureus [1] was Active. Moreover, the MIC against Enterococcus faecalis, in the test on Candida albicans, against Staphylococcus aureus [2], against Escherichia coli, in the test with Pseudomonas aeruginosa and in the test on Saccharomyces cerevisiae was above 140 µM each time. For the same molecule, the fold change (FC) in [3] and in test [5] was 4 in each case. Further, the outcome in test [4] was inactive.

Turning to `COc1ccc2c(c1)O[C@@H]1c3ccc(OC)c(O)c3OC[C@H]21`, the result in the test on Staphylococcus aureus [1] was inactive. Also, the MIC against Enterococcus faecalis, in the test on Candida albicans, in the test with Staphylococcus aureus [2], in the test with Escherichia coli, in the test with Pseudomonas aeruginosa and in the test on Saccharomyces cerevisiae was above 140 µM each time.

Consider `COc1ccc(-c2coc3cc(O)c(OC)cc3c2=O)c(O)c1`, for which, in the test with Staphylococcus aureus [1], the outcome was Active. In addition, the MIC against Enterococcus faecalis, with Candida albicans, with Staphylococcus aureus [2], in the test on Escherichia coli, in the test with Pseudomonas aeruginosa and in the test with Saccharomyces cerevisiae was above 140 µM in each case. Moreover, the outcome in [6] was inactive.

Consider `COc1ccc2cc3[n+](cc2c1OC)CCc1cc2c(cc1-3)OCO2` [BERBERINE CHLORIDE], for which the MIC in the test on Staphylococcus aureus [7] is above 1490 µM; with Staphylococcus aureus [8], 89 µM; against Staphylococcus aureus [9], 372 µM.

With `COc1cc(OC(C)=O)ccc1-c1oc2cc3c(cc2c1C=O)OCO3` [SPINOSAN A ACETATE], the outcome (in the test with Staphylococcus aureus [1]; in test [11]) was Active. Also, the minimal inhibitory concentration (MIC) in the test on Enterococcus faecalis, with Candida albicans, against Staphylococcus aureus [2], in the test with Escherichia coli, in the test on Pseudomonas aeruginosa and against Saccharomyces cerevisiae was above 140 µM in each case. Besides, the fold change (FC) in test [10] worked out at 62.

Turning to `COc1cc(O)ccc1-c1oc2cc3c(cc2c1C=O)OCO3` [SPINOSAN A], in the test on Staphylococcus aureus [1], the outcome was Active. Moreover, the MIC with Enterococcus faecalis, in the test on Candida albicans, with Staphylococcus aureus [2], against Escherichia coli, in the test with Pseudomonas aeruginosa and against Saccharomyces cerevisiae was above 140 µM in each case. In addition, in test [6], the result was inactive. Also, the fold change (FC) turned out to be 15 in test [12] and 8 in test [13].

With `COc1ccc2c(C=O)c(-c3ccc(O)cc3OC)oc2c1` [SPINOSAN B], the result with Staphylococcus aureus [1] was inactive. The MIC against Enterococcus faecalis, against Candida albicans, with Staphylococcus aureus [2], in the test on Escherichia coli, against Pseudomonas aeruginosa and against Saccharomyces cerevisiae was above 140 µM in each case.
